Experimental data from ChEMBL document CHEMBL2177035, “Design and synthesis of dual modulators of soluble epoxide hydrolase and peroxisome proliferator-activated receptors” (J Med Chem, 2012).
The source made the active and inactive calls. No cut-off for these calls is given here.

How the values were obtained:
[1] = biological target: T1, Peroxisome proliferator-activated receptor alpha (Homo sapiens) (UniProt Q07869); test: Transactivation of GAL4-fused human PPARalpha ligand binding domain transfected in african green monkey COS7 cells at 10 uM by luciferase reporter gene assay relative to GW7647; format: cell-based; conditions: COS-7
T1 sequence (whole entry): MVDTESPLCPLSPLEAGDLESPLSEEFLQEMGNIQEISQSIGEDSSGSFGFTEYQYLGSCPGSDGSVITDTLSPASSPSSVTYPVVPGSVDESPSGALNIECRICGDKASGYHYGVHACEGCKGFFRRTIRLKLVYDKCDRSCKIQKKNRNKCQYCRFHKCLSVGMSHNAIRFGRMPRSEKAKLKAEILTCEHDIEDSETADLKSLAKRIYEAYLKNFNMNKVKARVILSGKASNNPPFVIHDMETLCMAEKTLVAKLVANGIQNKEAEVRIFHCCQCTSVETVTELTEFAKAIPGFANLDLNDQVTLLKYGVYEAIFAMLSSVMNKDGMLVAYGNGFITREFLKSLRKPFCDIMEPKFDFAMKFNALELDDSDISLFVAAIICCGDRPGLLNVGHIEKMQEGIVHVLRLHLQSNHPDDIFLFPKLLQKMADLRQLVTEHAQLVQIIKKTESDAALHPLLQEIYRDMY
Summary of the method: (§1)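 COS7 cells in DMEM/10% FCS at 37 °C, 5% CO2, plated 30000/well the day before. Lipofectamine LTX co-transfection of pFR-Luc, pRL-SV40 and Gal4–hPPAR-LBD (pFA-CMV) of the given subtype. After 5 h, switched to phenol red-free DMEM/10% FCS with 0.1% DMSO and compound; overnight incubation. Dual-Glo firefly/renilla luminescence, normalized to DMSO. Maximum effect compared with 1 μM reference agonist (GW7647 for α, L165,041 for δ). Triplicate wells, ≥3 independent runs.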

[2] = biological target: T2, Bifunctional epoxide hydrolase 2 (Homo sapiens, UniProt P34913); test: Inhibition of recombinant soluble epoxide hydrolase using PHOME as substrate after 10 mins by fluorescence assay
T2 sequence (P34913 whole entry): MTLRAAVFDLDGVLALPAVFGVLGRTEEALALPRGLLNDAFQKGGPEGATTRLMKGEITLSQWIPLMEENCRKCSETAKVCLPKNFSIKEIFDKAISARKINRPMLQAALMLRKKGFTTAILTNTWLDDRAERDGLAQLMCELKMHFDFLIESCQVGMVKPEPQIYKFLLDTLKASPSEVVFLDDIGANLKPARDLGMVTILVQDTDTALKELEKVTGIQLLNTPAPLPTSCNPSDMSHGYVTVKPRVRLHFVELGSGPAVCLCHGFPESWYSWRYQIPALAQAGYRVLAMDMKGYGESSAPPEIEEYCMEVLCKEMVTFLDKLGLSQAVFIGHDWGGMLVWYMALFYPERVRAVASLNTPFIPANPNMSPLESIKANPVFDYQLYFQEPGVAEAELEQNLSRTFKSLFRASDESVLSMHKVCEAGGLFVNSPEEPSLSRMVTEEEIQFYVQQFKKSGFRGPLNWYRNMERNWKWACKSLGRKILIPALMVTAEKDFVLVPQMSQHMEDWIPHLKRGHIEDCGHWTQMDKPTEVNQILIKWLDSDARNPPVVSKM

[3] = biological target: T3, Peroxisome proliferator-activated receptor delta (Homo sapiens) (UniProt Q03181); test: Transactivation of GAL4-fused human PPARdelta ligand binding domain transfected in african green monkey COS7 cells at 10 uM by luciferase reporter gene assay relative to L-165041; format: cell-based; conditions: COS-7; summary of the method: as §1
T3 sequence (whole entry): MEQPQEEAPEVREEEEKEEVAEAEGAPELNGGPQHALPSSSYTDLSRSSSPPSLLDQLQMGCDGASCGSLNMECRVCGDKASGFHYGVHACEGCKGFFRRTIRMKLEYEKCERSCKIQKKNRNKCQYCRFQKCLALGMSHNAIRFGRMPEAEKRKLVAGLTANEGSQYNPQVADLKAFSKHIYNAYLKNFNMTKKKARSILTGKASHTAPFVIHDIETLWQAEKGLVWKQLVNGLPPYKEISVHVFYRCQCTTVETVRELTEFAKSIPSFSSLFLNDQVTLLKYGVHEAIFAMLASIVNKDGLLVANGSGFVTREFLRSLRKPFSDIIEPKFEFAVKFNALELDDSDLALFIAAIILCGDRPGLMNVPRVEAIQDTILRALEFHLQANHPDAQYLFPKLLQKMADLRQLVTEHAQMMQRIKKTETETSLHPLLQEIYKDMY

[4] = biological target: T1, Peroxisome proliferator-activated receptor alpha (Homo sapiens); test: Transactivation of GAL4-fused human PPARalpha ligand binding domain transfected in african green monkey COS7 cells by luciferase reporter gene assay; format: cell-based; conditions: COS-7
Summary of the method: (§2)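 Gal4–hPPAR-LBD (α or δ) transient co-transfection with pFR-Luc and pRL-SV40 into COS7 cells seeded 30000/well. Compounds given in phenol red-free DMEM/10% FCS with 0.1% DMSO from 5 h post-transfection, overnight. Firefly over renilla luminescence, divided by DMSO control. EC50 and SD from means of ≥3 determinations by four-parameter logistic fit; triplicate wells, ≥3 independent experiments.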

[5] = biological target: T3, Peroxisome proliferator-activated receptor delta (Homo sapiens); test: Transactivation of GAL4-fused human PPARdelta ligand binding domain transfected in african green monkey COS7 cells by luciferase reporter gene assay; format: cell-based; conditions: COS-7; summary of the method: as §2

SMILES | Activity [1] | IC50 [2] [µM] | Activity [3] | %max [4] [%] | Activity [5] | Activity [4]
O=C(NCc1cccc(Cn2cccc2C(=O)O)c1)NC12C[C@H]3C[C@@H](C1)C[C@@H](C2)C3 | inactive | 0.304 | inactive | – | – | –
O=C(NCc1ccc(Cn2cccc2C(=O)O)cc1)Nc1ccc(OC(F)(F)F)cc1 | 67% | 0.258 | inactive | 90 | inactive | –
O=C(NCc1ccccc1Cn1cccc1C(=O)O)NC12C[C@H]3C[C@@H](C1)C[C@@H](C2)C3 | inactive | – | inactive | – | inactive | inactive
CCOC(=O)c1cccn1Cc1ccccc1CNC(=O)NC1CCCCC1 | inactive | 0.039 | inactive | – | – | –
O=C(NCc1ccccc1Cn1cccc1C(=O)O)NC1CCCCC1 | inactive | 0.747 | inactive | – | – | –
O=C(NCc1ccc(Cn2cccc2C(=O)O)cc1)NC1CCCCC1 | inactive | 0.252 | inactive | – | – | –
CCOC(=O)c1cccn1Cc1ccc(CNC(=O)NC2CCCCC2)cc1 | inactive | 0.023 | inactive | – | – | –
CCOC(=O)c1cccn1Cc1ccccc1CNC(=O)Nc1ccc(OC(F)(F)F)cc1 | inactive | 2.01 | inactive | – | – | –
CCOC(=O)c1cccn1Cc1cccc(CNC(=O)NC2CCCCC2)c1 | inactive | 0.027 | inactive | – | – | –
CCOC(=O)c1cccn1Cc1cccc(CNC(=O)NC23C[C@H]4C[C@@H](C2)C[C@@H](C3)C4)c1 | inactive | 0.046 | inactive | – | – | –

Second part, the molecule after the results:

Activity [1] | IC50 [2] [µM] | Activity [3] | %max [4] [%] | Activity [5] | Activity [4] | SMILES
inactive | 1.92 | inactive | – | – | – | O=C(NCc1cccc(Cn2cccc2C(=O)O)c1)NC1CCCCC1
58% | 0.943 | – | 97 | – | – | O=C(NCc1cccc(Cn2cccc2C(=O)O)c1)Nc1ccc(OC(F)(F)F)cc1
inactive | – | inactive | – | – | – | CCOC(=O)c1cccn1Cc1cccc(CNC(=O)Nc2ccc(OC(F)(F)F)cc2)c1
inactive | 0.087 | inactive | – | – | – | CCOC(=O)c1cccn1Cc1ccc(CNC(=O)NC23C[C@H]4C[C@@H](C2)C[C@@H](C3)C4)cc1
inactive | 0.043 | inactive | – | – | – | CCOC(=O)c1cccn1Cc1ccccc1CNC(=O)NC12C[C@H]3C[C@@H](C1)C[C@@H](C2)C3
inactive | 0.073 | inactive | – | – | – | O=C(NCc1ccc(Cn2cccc2C(=O)O)cc1)NC12C[C@H]3C[C@@H](C1)C[C@@H](C2)C3
inactive | 0.611 | inactive | – | – | – | CCOC(=O)c1cccn1Cc1ccc(CNC(=O)Nc2ccc(OC(F)(F)F)cc2)cc1
38% | – | inactive | 55 | inactive | – | O=C(NCc1ccccc1Cn1cccc1C(=O)O)Nc1ccc(OC(F)(F)F)cc1
